Source: ChEMBL document CHEMBL3414559, “Novel C-4 heteroaryl 13-cis-retinamide Mnk/AR degrading agents inhibit cell proliferation and migration and induce apoptosis in human breast and prostate cancer cells and suppress growth of MDA-MB-231 human breast and CWR22Rv1 human prostate tumor xenografts in mice” (J Med Chem, 2015)
The source made the active and inactive calls. The rule behind the calls is not given here.

Key:
LNCaP [1] = assay: Reduction in cell viability in human LNCAP cells in presence of AR siRNA at 2.5 uM and 5 uM after 72 hrs by MTT assay; format: functional, cell-based
Method in brief: (§1)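 LNCaP cells transfected with 100 nM AR and/or Mnk1 siRNA (or scrambled control) by lipofection for 18 h, washed twice with PBS, returned to growth medium; drug added 24 h later, viability read by MTT after 72 h. Untransfected cells treated alike. Knockdown confirmed by immunoblot; three independent experiments, normalized to control cells.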

CWR22R [2] = assay: Antitumor activity against human CWR22Rv1 cells xenografted in SCID mouse assessed as reduction in Bcl2 protein expression at 20 mg/kg, ip dosed once daily for 5 days per week for 28 days by SDS-PAGE and Western blotting method; format: functional, organism-based; set-up: dose 20 mg/kg
Method in brief: (§2)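 CWR22Rv1 cells (1 × 10⁶) implanted subcutaneously in male SCID mice, castrated; at ~100 mm³ tumors, randomized (n = 6/group) to vehicle (40% β-cyclodextrin in ddH₂O) or drug ip in same vehicle once daily, 5 days/week for 28 days. Tumor lysates made in RIPA buffer, 50 μg protein from pooled samples (n = 6) on 10% SDS–PAGE, immunoblotted; GAPDH as loading control.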

CWR22R [3] = assay: Antitumor activity against human CWR22Rv1 cells xenografted in SCID mouse assessed as reduction in fAR protein expression at 20 mg/kg, ip dosed once daily for 5 days per week for 28 days by SDS-PAGE and Western blotting method; format: functional, organism-based; set-up: dose 20 mg/kg; method in brief: as §2
LNCaP [4] = assay: Reduction in cell viability in human LNCAP cells in presence of Mnk1 siRNA at 2.5 uM and 5 uM after 72 hrs by MTT assay; format: functional, cell-based
Method in brief: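 LNCaP cells in RPMI 1640 with 10% FBS were transfected with 100 nM Mnk1 siRNA (Lipofectamine 2000) for 18 h, with scrambled siRNA as control. After two PBS washes they were returned to growth medium, dosed 24 h later, and harvested after 72 h. Viability was read by MTT and normalized to control cells, as mean ± SEM of three independent experiments.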

[5] = Antitumor activity against human CWR22Rv1 cells xenografted in SCID mouse assessed as inhibition of tumor growth at 20 mg/kg, ip dosed once daily for 5 days per week for 28 days; format: functional, CWR22R; conditions: 22Rv1, ip, route intraperitoneal, read-out: TGI
[6] = Antitumor activity against human CWR22Rv1 cells xenografted in SCID mouse assessed as tumor growth at 20 mg/kg, ip dosed once daily for 5 days per week for 28 days; format: functional, CWR22R; conditions: route intraperitoneal
Method in brief: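 Castrated male SCID mice carrying subcutaneous CWR22Rv1 tumors (1 × 10⁶ cells implanted; ~100 mm³ at randomization, n = 6/group) given ip drug in 40% β-cyclodextrin/ddH₂O once daily, 5 days/week for 28 days; vehicle controls. Tumor volume followed; %T/C = median treated volume/median control volume at day 28 × 100. Body weight tracked as toxicity marker.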

Mus musculus = assay: Toxicity in human CWR22Rv1 cells xenografted SCID mouse assessed as effect on body weight at 20 mg/kg, ip dosed once daily for 5 days per week for 28 days; format: organism-based; set-up: dose 20 mg/kg, route intraperitoneal; conditions: in vivo
Method in brief: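 Castrated male SCID mice carried subcutaneous CWR22Rv1 tumors (1 × 10⁶ cells implanted) and were randomized at ~100 mm³, n = 6/group. Dosing was ip 20 mg/kg once daily, 5 days/week for 28 days, in 40% β-cyclodextrin in ddH₂O, against vehicle. Body weight was monitored throughout as a surrogate toxicity marker.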

CWR22R [7] = assay: Antitumor activity against human CWR22Rv1 cells xenografted in SCID mouse assessed as increase in Bad protein expression at 20 mg/kg, ip dosed once daily for 5 days per week for 28 days by SDS-PAGE and Western blotting method; format: functional, organism-based; set-up: dose 20 mg/kg; method in brief: as §2
CWR22R [8] = assay: Antitumor activity against human CWR22Rv1 cells xenografted in SCID mouse assessed as reduction in Mnk1/2 protein expression at 20 mg/kg, ip dosed once daily for 5 days per week for 28 days by SDS-PAGE and Western blotting method; format: functional, organism-based; set-up: dose 20 mg/kg; method in brief: as §2
CWR22R [9] = assay: Antitumor activity against human CWR22Rv1 cells xenografted in SCID mouse assessed as reduction in peIF4E protein expression at 20 mg/kg, ip dosed once daily for 5 days per week for 28 days by SDS-PAGE and Western blotting method; format: functional, organism-based; set-up: dose 20 mg/kg; method in brief: as §2
LNCaP [10] = assay: Reduction in cell viability in human LNCAP cells at 5 uM after 72 hrs by MTT assay; format: functional, cell-based; method in brief: as §1
CWR22R [11] = assay: Antitumor activity against human CWR22Rv1 cells xenografted in SCID mouse assessed as reduction in AR-V7 protein expression at 20 mg/kg, ip dosed once daily for 5 days per week for 28 days by SDS-PAGE and Western blotting method; format: functional, organism-based; set-up: dose 20 mg/kg; method in brief: as §2
CWR22R [12] = assay: Antitumor activity against human CWR22Rv1 cells xenografted in SCID mouse assessed as reduction in cyclin D1 protein expression at 20 mg/kg, ip dosed once daily for 5 days per week for 28 days by SDS-PAGE and Western blotting method; format: functional, organism-based; set-up: dose 20 mg/kg; method in brief: as §2

## CC1=C(/C=C/C(C)=C/C=C/C(C)=C\C(=O)Nc2cccc(F)c2)C(C)(C)CCC1n1ccnc1 (stereo not drawn)
LNCaP [1]
  Activity: Active
CWR22R [2]
  Activity: Active
CWR22R [3]
  Activity: Active
LNCaP [4]
  Activity: Active
[5]
  inhibition in vivo at 20 mg/kg: 61.2%
[6]
  T/C: 38.8%
Mus musculus
  Activity: Non-toxic
CWR22R [7]
  Activity: Active
CWR22R [8]
  Activity: Active
CWR22R [9]
  Activity: Active
LNCaP [10]
  Activity: Active
CWR22R [11]
  Activity: Active
CWR22R [12]
  Activity: Active
